≈ marks a conversion by molar mass, not a printed value.
Columns and labels:
[1] = tested on: Aspergillus fumigatus; test: In vitro antifungal activity against Aspergillus fumigatus; type: functional
How it was run: (§1)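 Clinical isolates kept on Sabouraud's dextrose agar at 28 °C. Inocula at 1 × 10^5 CFU/mL: C. albicans yeast cells grown 48 h in Sabouraud's dextrose broth; A. fumigatus and T. asteroides conidia grown 14 days in that broth with 0.1% Tween 80. Microtiter twofold dilution in Sabouraud's dextrose broth, 100 to […] µg/mL, methanol ≤2%. Sealed, 37 °C, 48 h. MIC is the lowest concentration without visible growth.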

[2] = tested on: Trichophyton benhamiae; test: In vitro antifungal activity against Trichophyton asteroides; type: functional, tricophyton asteroides; how it was run: as §1
[3] = tested on: Candida albicans; test: In vitro antifungal activity against Candida albicans; type: functional; how it was run: as §1

MIC [1] [µg/mL] | MIC [2] [µg/mL] | MIC [3] [µg/mL] | Structure (SMILES)
3.1 (≈ 3.35 µM) | 3.1 (≈ 3.35 µM) | 1.6 (≈ 1.73 µM) | C[C@@H]1[C@H](O)[C@@H](C)/C=C/C=C/C=C/C=C/C=C/C=C/C=C/[C@H](O[C@@H]2O[C@H](C)[C@@H](O)[C@H](N)[C@@H]2O)C[C@@H]2O[C@](O)(C[C@@H](O)C[C@@H](O)[C@H](O)CC[C@@H](O)C[C@@H](O)CC(=O)O[C@H]1C)C[C@H](O)[C@H]2C(=O)O [AMPHOTERICIN B]
3.1 (≈ 8.99 µM) | < 0.1 | 3.1 (≈ 8.99 µM) | Clc1ccccc1C(c1ccccc1)(c1ccccc1)n1ccnc1 [CLOTRIMAZOLE]

Source: ChEMBL document CHEMBL1121767, “Synthesis and in vitro antimicrobial property of o-carborane derivatives” (1981)
